Data set [1] deals with Rattus norvegicus. The data set can be described thus: Reduction of body weight in DIO rat assessed as weight change at 0.3 mg/kg, po after 18 hrs. It counts as functional. The method in brief: (§1)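 Acute study in diet-induced obese rats. A single oral dose was given and rats were monitored for 18 h. Food intake suppression and body weight change were measured relative to vehicle-treated controls.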

The subject of data set [2] is Rattus norvegicus. The data set can be described thus: Reduction of body weight in DIO rat assessed as weight change at 0.1 mg/kg, po after 18 hrs. The format is functional. The essentials: as §1
The target of another data set is Cannabinoid receptor 1 (Homo sapiens, UniProt P21554). The experiment in a line: Inhibition of human CB1 receptor.
Another data set addresses Cannabinoid receptor 2 (Homo sapiens, UniProt P34972). The data set can be described thus: Inhibition of human CB2 receptor.
Data set [3] concerns Rattus norvegicus. The data set can be described thus: Suppression of food intake in DIO rat at 0.1 mg/kg, po relative to control. It counts as functional. The essentials: as §1
The test system of data set [4] is Rattus norvegicus. The experiment in a line: Suppression of food intake in DIO rat at 0.3 mg/kg, po relative to control. The format is functional. The essentials:
as §1

The nature of data set [5]: Bioavailability in rat. The format is ADME, organism-based. Particulars: in vivo.
A short description of data set [6]: Half life in rat. Particulars: in vivo. It counts as ADME, organism-based.
Data set [7] can be described thus: Plasma clearance in rat. It counts as ADME, organism-based.
A short description of data set [8]: Ratio of drug level in brain to plasma in rat at 1 mg/kg, iv after 4 hrs. It counts as ADME, organism-based. The arrangement: dose 1 mg/kg, route intravenous.
Data set [9] is described as follows: Drug level in rat brain at 1 mg/kg, iv after 4 hrs. It counts as ADME, organism-based. On the set-up: dose 1 mg/kg, route intravenous. Particulars: read-out: Drug uptake.
A short description of data set [10]: Drug level in rat plasma at 1 mg/kg, iv after 4 hrs. It counts as ADME, organism-based. On the set-up: dose 1 mg/kg, route intravenous. Particulars: read-out: Drug uptake.
Data set [11] can be described thus: Bioavailability in dog. The format is ADME, organism-based, Canis lupus familiaris. Particulars: in vivo. The essentials: (§2)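 PK in dog and rhesus macaque. Bioavailability, plasma clearance (mL/min/kg) and terminal half-life derived from plasma drug levels.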
The nature of data set [12]: Half life in dog. It counts as ADME, organism-based, Canis lupus familiaris. Particulars: in vivo. The essentials: as §2
Data set [13] in a line: Plasma clearance in dog. It counts as ADME, organism-based, Canis lupus familiaris. The method in brief: as §2
Data set [14] in a line: Bioavailability in rhesus monkey. It counts as ADME, organism-based, Macaca mulatta. Particulars: in vivo. The method in brief: as §2
Data set [15] is described as follows: Half life in rhesus monkey. It counts as ADME, organism-based, Macaca mulatta. Particulars: in vivo. The essentials:
as §2

A short description of data set [16]: Plasma clearance in rhesus monkey. The format is ADME, organism-based, Macaca mulatta. The method in brief:
as §2

Here are results for one molecule from ChEMBL document CHEMBL1156265, “Furo[2,3-b]pyridine-based cannabinoid-1 receptor inverse agonists: synthesis and biological evaluation. Part 1” (Bioorg Med Chem Lett, 2010).

Sequence of Cannabinoid receptor 2 (P34972 whole entry): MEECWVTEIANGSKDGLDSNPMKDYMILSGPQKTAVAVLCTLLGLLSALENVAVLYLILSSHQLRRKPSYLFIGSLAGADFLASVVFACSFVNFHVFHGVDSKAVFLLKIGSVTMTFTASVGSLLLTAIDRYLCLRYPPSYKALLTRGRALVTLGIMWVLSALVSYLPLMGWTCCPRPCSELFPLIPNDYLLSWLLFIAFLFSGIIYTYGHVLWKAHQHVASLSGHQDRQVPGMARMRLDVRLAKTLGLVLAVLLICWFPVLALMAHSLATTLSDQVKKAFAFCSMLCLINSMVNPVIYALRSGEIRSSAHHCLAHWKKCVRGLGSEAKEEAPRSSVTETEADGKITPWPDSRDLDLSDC
Sequence of Cannabinoid receptor 1 (P21554 whole entry): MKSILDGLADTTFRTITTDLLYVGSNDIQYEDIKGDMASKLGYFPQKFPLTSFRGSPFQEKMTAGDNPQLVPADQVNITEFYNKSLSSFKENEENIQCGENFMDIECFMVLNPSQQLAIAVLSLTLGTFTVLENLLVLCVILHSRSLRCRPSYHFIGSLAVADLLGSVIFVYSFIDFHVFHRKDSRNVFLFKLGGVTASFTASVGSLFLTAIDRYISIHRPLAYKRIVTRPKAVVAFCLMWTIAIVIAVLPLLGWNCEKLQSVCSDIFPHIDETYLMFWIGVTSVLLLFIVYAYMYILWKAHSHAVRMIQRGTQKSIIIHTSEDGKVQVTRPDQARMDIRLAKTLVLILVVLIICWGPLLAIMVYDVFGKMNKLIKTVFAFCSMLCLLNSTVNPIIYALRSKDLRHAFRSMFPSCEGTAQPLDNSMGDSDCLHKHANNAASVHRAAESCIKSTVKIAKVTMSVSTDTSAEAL

For the molecule `CC(=O)Nc1c(C(=O)C(C)(C)O)oc2nc(-c3ccccc3Cl)c(-c3ccc(Cl)cc3)cc12`, the Activity with Rattus norvegicus [1] is -1 g; in the data set with Rattus norvegicus [2], -1 g; in the data set on Rattus norvegicus [3], 28%; with Rattus norvegicus [4], 41%. In addition, the 50% inhibitory concentration (IC50) turned out to be 5.4 nM against Cannabinoid receptor 1 and 5400 nM on Cannabinoid receptor 2. In addition, the bioavailability in data set [5] came out at 61%; in [11] it was 87%; in data set [14], 100%. The half-life is 4.8 h in [6], 26 h in [12] and 45 h in data set [15]. In addition, the clearance in data set [7] turned out to be 16 mL/min/kg; in data set [13] it was 5 mL/min/kg; in data set [16], 2.8 mL/min/kg. In addition, the concentration ratio (Kp) at 4 h in data set [8] was found to be 0.77. Besides, the concentration at 4 h in [9] was 56 nM; in data set [10] it was 72 nM.

What is called IC50 is the midpoint of a concentration-inhibition curve. Usually bioavailability stands for the share of a dose that reaches the circulation, judged against a reference dose that is usually intravenous. A word on the half-life: it is the time in which the quantity being followed falls by half. Broadly, the clearance is a measure of how efficiently the substance is removed, as volume per time. The term Kp denotes the ratio of the level in a tissue or fluid to that in plasma or blood.
